This passage reports Activity results from ChEMBL document CHEMBL1152262, “New cyclic somatostatin analogues containing a pyrazinone ring: importance of Tyr for antiproliferative activity” (2008).

Molecules are shown by their SMILES. Where a SMILES comes first, the peptide text is derived from it. Bridges are numbered along the chain shown (N, C = ends). [ ]: non-standard residue; d: D form.

Holding throughout (assay type): functional
In experiment [1] the test system is A-431. As to the kind of experiment: Antiproliferative activity against human A431 cells at 10 uM by MTT assay. In a few lines:
(§1)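 MTT read-out of proliferation in A431 (human epithelial tumour) and SW480 (human colon carcinoma) cells, both described as expressing SSTRs. Each analogue was tested at […]. TT-232 and cycloheximide were run as positive controls.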

In experiment [2] the test system is SW480. As to the kind of experiment: Antiproliferative activity against human SW480 cells at 25 uM by MTT assay. Put shortly:
as §1

Experiment [3] has as its system A-431. As to the kind of experiment: Antiproliferative activity against human A431 cells at 50 uM by MTT assay. Put shortly:
as §1
(In general: Formazan colour is commonly taken as a measure of viable cells.)

Experiment [4] has as its system SW480. Nature of the experiment: Antiproliferative activity against human SW480 cells at 10 uM by MTT assay. In a few lines:
as §1

Experiment [5] has as its system SW480. As to the kind of experiment: Antiproliferative activity against human SW480 cells at 50 uM by MTT assay. In a few lines: as §1
In experiment [6] the test system is A-431. Nature of the experiment: Antiproliferative activity against human A431 cells at 25 uM by MTT assay. In a few lines: as §1

On to `Cc1cc(O)cc(C)c1C[C@@H]1NC(=O)CCc2nc(C)c([nH]c2=O)CCCCNC(=O)[C@H](CCCCN)NC(=O)[C@@H](Cc2c[nH]c3ccccc23)NC1=O`, for which the Activity is listed as 0% with A-431 [1]; 11% with SW480 [2]; 0% in the experiment with A-431 [3]; 2% in the experiment with SW480 [4]; 7% in the experiment with SW480 [5]; 0% in the experiment on A-431 [6].
With `Cc1nc2c(=O)[nH]c1CCCCNC(=O)[C@H](CCCCN)NC(=O)[C@@H](Cc1c[nH]c3ccccc13)NC(=O)[C@H](Cc1ccc(O)cc1)NC(=O)CC2`, the Activity in the experiment on A-431 [1] is 28%; in the experiment with SW480 [2] it was 31%; in the experiment with A-431 [3] it was 58%; in the experiment with SW480 [4], 35%; in the experiment with SW480 [5], 35%; in the experiment with A-431 [6] it was 42%.
Regarding `Cc1nc2c(=O)[nH]c1CCC(=O)N[C@@H](Cc1ccccc1)C(=O)N[C@H](Cc1c[nH]c3ccccc13)C(=O)N[C@@H](CCCCN)C(=O)NCCCC2`, the Activity with A-431 [1] is given as 31%; in the experiment with SW480 [2], 7%; in the experiment with A-431 [3], 25%; in the experiment on SW480 [4], 0%; with SW480 [5], 0%; in the experiment on A-431 [6], 28%.
As for `Cc1nc2c(=O)[nH]c1CCC(=O)N[C@@H](Cc1ccc(O)cc1)C(=O)N[C@H](Cc1c[nH]c3ccccc13)C(=O)N[C@@H](CCCCN)C(=O)NCCCC2`, the Activity with A-431 [1] is recorded as 19%; with SW480 [2], 23%; in the experiment with A-431 [3] it was 56%; with SW480 [4], 24%; in the experiment with SW480 [5], 7%; in the experiment on A-431 [6], 36%.
Regarding `Cc1nc2c(=O)[nH]c1CCCCNC(=O)[C@H](CCCCN)NC(=O)[C@@H](Cc1c[nH]c3ccccc13)NC(=O)[C@H](Cc1ccccc1)NC(=O)CC2`, the Activity turned out to be 0% with A-431 [1]; 4% in the experiment on SW480 [2]; 0% with A-431 [3]; 2% with SW480 [4]; 4% with SW480 [5]; 0% in the experiment on A-431 [6].
With `Cc1cc(O)cc(C)c1C[C@@H]1NC(=O)CCc2[nH]c(=O)c(nc2C)CCCCNC(=O)[C@H](CCCCN)NC(=O)[C@@H](Cc2c[nH]c3ccccc23)NC1=O`, the Activity with A-431 [1] was found to be 0%; in the experiment on SW480 [2] it was 16%; in the experiment on A-431 [3], 0%; in the experiment with SW480 [4] it was 8%; in the experiment on SW480 [5], 14%; with A-431 [6], 0%.
On to `C[C@@H]1C[C@@H]([C@H](O)CC2CC(=O)NC(=O)C2)C(=O)[C@@H](C)C1` [CYCLOHEXIMIDE], for which the Activity in the experiment with A-431 [1] was found to be 40%; in the experiment with SW480 [2] it was 85%; in the experiment with A-431 [3] it was 80%; with SW480 [4], 68%; in the experiment with SW480 [5] it was 92%; in the experiment with A-431 [6], 70%.
On to `C[C@@H](O)[C@H](NC(=O)[C@@H]1CSSC[C@H](NC(=O)[C@H](N)Cc2ccccc2)C(=O)N[C@@H](Cc2ccc(O)cc2)C(=O)N[C@H](Cc2c[nH]c3ccccc23)C(=O)N[C@@H](CCCCN)C(=O)N1)C(N)=O` [TT-232] (H-[dF]CY[dW]KCT-NH2; disulfide 2-6), for which the Activity amounted to 50% in the experiment on A-431 [1]; 47% with SW480 [2]; 80% with A-431 [3]; 13% in the experiment with SW480 [4]; 88% with SW480 [5]; 60% in the experiment on A-431 [6].
